KCNK9 inh = KCNK9 potassium channel inhibitors, primary screen, HEK293 cells, thallium flux | Potassium channel subfamily K member 9 (Homo sapiens), Q9NPC2 | FluxOR thallium flux fluorescence; stronger effect = lower value | B-score at 10 µM | 310,000 compounds, 1.2% hits;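 active = ratio B-score over 3 SD below the library mean, with starting fluorescence within 5 SD of its mean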;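 also: negative B-score means less thallium flux so channel inhibition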
Kir21 inh = inhibitors of mouse Kir2.1 inward-rectifier potassium channel; Inward rectifier potassium channel 2 (Mus musculus), P35561; HEK293-Kir2.1, FluxOR thallium flux fluorescence; stronger effect = lower value; B-score at 10 µM; 310,000 compounds, 0.85% hits;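 active = fluorescence ratio B-score at or below minus 3 SD of library scores, with starting-brightness B-score within 2 SD, cut at about -4.2 in these data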;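 also: channel flux triggered by added potassium and thallium sulfate stimulus; B-score of peak minus minimum fluorescence over baseline after thallium stimulus; more negative B-score means stronger Kir2.1 block with less thallium influx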
KCNK3 block = human KCNK3 channel inhibitors, primary screen, CHO cells, FluxOR thallium flux, B-score; Potassium channel subfamily K member 3 (Homo sapiens), O14649; FluxOR fluorescence; stronger effect = lower value; B-score at 10 µM; 340,000 compounds, 0.84% hits; AID 602410, 2012;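 active = B-score under library mean minus 4 SD, starting fluorescence ratio at most library mean plus 5 SD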;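 also: more negative B-score means stronger inhibition of thallium flux through KCNK3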
KCNQ1 act = potentiators or activators of KCNQ1 channel, primary screen, cell-based, thallium flux, high-throughput. Potassium voltage-gated channel subfamily KQT member 1 (Homo sapiens), P51787. CHO-K1 KCNQ1, thallium flux FluxOR fluorescence; stronger effect = higher value. B-score at 10 µM. 310,000 compounds, 0.35% hits;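 active = fluorescence ratio B-score, a plate-corrected score, at least three library SD, with initial intensity B-score within 5 SD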
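Schedule – 37 °C overnight plating, 90-min dark dye load, 20-min compound pretreatment · System – stable KCNQ1 CHO-K1 line · Probe or stimulus – thallium- and potassium-containing depolarizing buffer · Measured by – kinetic FluxOR fluorescence, 10 s baseline plus 110 s post-stimulus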
KCNQ1 block = inhibitors of human KCNQ1 channel, primary screen, cell-based, thallium flux, high-throughput; 310,000 compounds, 1.3% hits; B-score at 10 µM; CHO-K1 KCNQ1, FluxOR thallium flux fluorescence; stronger effect = higher value; AID 2642, 2010;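 active = compounds whose thallium flux B-score, printed positive for inhibition, exceeds three library SD while starting fluorescence stays within three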;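 also: channel opened by potassium depolarization with thallium stimulus after 20 min compound exposure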
hERG protect = hERG rescue from dofetilide block, primary screen, cell-based, CHO-hERG, FluxOR thallium flux, dofetilide IC70 | dofetilide IC70 present | activation (rescue from dofetilide block), less the hit threshold, % at 10 µM | 310,000 compounds, 0.51% hits | AID 1511, 2009;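 active = activation above the mean of controls blocked by dofetilide plus 5 SD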;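 also: thallium influx through hERG after potassium depolarization seen as dye fluorescence rise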
Target sequence (Q12809 whole entry, looked up): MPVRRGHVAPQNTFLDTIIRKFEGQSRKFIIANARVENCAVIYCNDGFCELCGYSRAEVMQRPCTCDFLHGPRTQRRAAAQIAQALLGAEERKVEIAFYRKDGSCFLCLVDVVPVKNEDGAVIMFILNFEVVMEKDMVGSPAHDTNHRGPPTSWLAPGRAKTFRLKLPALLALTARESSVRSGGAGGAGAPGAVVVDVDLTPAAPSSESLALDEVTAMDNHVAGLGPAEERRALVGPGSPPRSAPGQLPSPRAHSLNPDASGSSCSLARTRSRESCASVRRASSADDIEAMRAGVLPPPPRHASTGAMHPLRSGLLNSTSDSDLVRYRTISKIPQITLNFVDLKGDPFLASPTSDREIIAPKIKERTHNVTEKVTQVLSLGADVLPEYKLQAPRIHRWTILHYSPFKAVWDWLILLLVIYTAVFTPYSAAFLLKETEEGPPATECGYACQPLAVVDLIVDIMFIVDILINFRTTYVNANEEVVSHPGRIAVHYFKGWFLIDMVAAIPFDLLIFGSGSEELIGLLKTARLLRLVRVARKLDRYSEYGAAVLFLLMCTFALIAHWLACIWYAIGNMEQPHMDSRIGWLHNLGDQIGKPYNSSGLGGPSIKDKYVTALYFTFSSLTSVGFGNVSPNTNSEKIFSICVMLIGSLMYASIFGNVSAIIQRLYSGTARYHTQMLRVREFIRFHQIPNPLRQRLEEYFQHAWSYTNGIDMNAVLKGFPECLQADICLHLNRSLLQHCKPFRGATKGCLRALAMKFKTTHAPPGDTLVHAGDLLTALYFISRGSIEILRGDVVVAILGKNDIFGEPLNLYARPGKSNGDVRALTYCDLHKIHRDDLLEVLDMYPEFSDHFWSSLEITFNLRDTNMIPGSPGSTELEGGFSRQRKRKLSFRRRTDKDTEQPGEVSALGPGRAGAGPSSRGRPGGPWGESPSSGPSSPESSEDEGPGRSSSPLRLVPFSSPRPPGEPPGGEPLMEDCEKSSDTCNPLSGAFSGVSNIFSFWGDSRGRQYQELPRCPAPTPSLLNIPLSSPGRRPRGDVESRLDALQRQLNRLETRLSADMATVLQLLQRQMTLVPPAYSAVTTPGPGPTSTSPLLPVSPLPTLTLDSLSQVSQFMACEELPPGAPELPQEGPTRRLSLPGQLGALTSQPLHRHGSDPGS
An asterisk follows results filed as active; i = inactive; · = not tested or not shown; ! = not active in a repeat. Sampled rows, rich in hits. Any-hit rate of the full collection: about 3.8%.

SMILES | KCNK9 inh | Kir21 inh | KCNK3 block | KCNQ1 act | KCNQ1 block | hERG protect
O=C1NC(=O)/C(=C/c2cccc3ccccc23)S1 | i | 2.3 | i | i | 6* | -4
CC(=O)Nc1ccc(N2C(C(C)=O)=NN(c3ccccc3)C2c2cccs2)cc1 (stereo not drawn) | i | 0.76 | i | i | i | -10
C=CC[n+]1ccc(/C=C2\C=Cc3cc(C)ccc3N2CC)c2ccccc21 | · | · | -15* | · | · | ·
COc1cccc(OC)c1OCC(O)CN1CCN(c2ccccc2F)CC1 (stereo not drawn) | i | -1.3 | i | i | i | -3
Cc1ccc2cc(/C=C(\C#N)C(N)=O)c(N3CCCCC3)nc2c1 | i | -0.45 | i | i | i | -6
Cn1ccnc1C(=O)c1cccc([N+](=O)[O-])c1 | i | -1.5 | i | 8* | i | -6
S=c1[nH]c(-c2ccc(Cl)cc2)cs1 | i | 0.01 | i | 17* | i | 87*
CCOC(=O)c1[nH]c2ccc(OC)cc2c1NS(=O)(=O)c1ccc(OC)cc1OC | i | 0.12 | i | i | i | -18
O=C(CNC(=O)c1ccccc1F)OCCOc1cccc(Cl)c1 | i | 0.96 | i | i | i | -13
C=C[C@@]1(C)CC(=O)[C@]2(O)[C@@]3(C)[C@@H](O)CCC(C)(C)[C@@H]3[C@H](OC(C)=O)[C@H](O)[C@@]2(C)O1 | i | -0.96 | i | 13* | i | -13
COc1ccc(-n2c(NC(=O)c3ccc(Br)o3)c(C#N)c3nc4ccccc4nc32)cc1 | i | 0.85 | · | i | 7* | -14
NC1=NC2(CCC(c3ccccc3)CC2)n2c(nc3ccccc32)N1 (stereo not drawn) | -7.9* | 0.69 | i | i | i | -9
CC(C)N(Cc1ccccc1)C(=S)NC(=O)C1(C)CC1(Cl)Cl (stereo not drawn) | i | -1.5 | i | 26* | i | 21*
CC(COc1ccccc1Cc1ccccc1)N1CCCCC1 (stereo not drawn) | i | -5.8* | · | i | i | -11
CCOc1cc(N2CCOCC2)c(OCC)cc1NC(=O)COC(=O)CCn1c(C)csc1=O | i | 1.2 | i | i | i | -13
O=C(OC1CCCCC1=O)c1cc(Cl)ccc1[N+](=O)[O-] (stereo not drawn) | i | 0.03 | i | i | i | -5
COc1ccc(OCC(=O)Nc2cc(OC)ccc2N2CCCCC2)cc1 | -7.9* | 1.3 | i | i | i | -4
Cc1cc(=S)[nH]c2c(C)cccc12 | i | 0.07 | i | i | i | 5.0*
CCCCCC(=O)Nc1nc(C)c(-c2csc(Nc3cc(Cl)ccc3OC)n2)s1 | i | -1.9 | i | i | i | -9
Cc1ccccc1NC(=O)c1cc[n+]([O-])cc1 | i | -0.15 | i | i | i | -7
O=C(NCc1cccnc1)Nc1cccc(F)c1 | -7.8* | 0.84 | i | i | i | -8
C/C=C/C=C/[C@H]1Cc2cc(O)cc(O)c2O1 | i | -4.3* | · | i | i | -11
O=Cc1ccc(N2CCCC2)c(F)c1 | i | -0.04 | i | i | i | -6
Cc1ccc(CSc2nnc([C@@H]3CCCN3C(=O)OC(C)(C)C)o2)cc1 | i | -7.1* | i | i | i | -7
CSCCC(NC(=O)COc1ccccc1)C(=O)N(C)Cc1ccc(SC)cc1 (stereo not drawn) | · | · | i | · | · | ·
CN(C)c1ccc2nc3ccc(=[N+](C)C)cc-3sc2c1 | i | 0.18 | i | i | i | -2

Bioassay records (PubChem BioAssay)
